ChEMBL document CHEMBL4339193, “Phenotypic Screening-Based Identification of 3,4-Disubstituted Piperidine Derivatives as Macrophage M2 Polarization Modulators: An Opportunity for Treating Multiple Sclerosis” (J Med Chem, 2019)
Activity calls are given as the source filed them. No cut-off for these calls is given here.

Tests used:
[1] = AUC (0 to t) in Sprague-Dawley rat at 10 mg/kg, iv administered as single dose by LC/MS analysis; format: ADME, organism-based; conditions: in vivo
Outline: (§1)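 Single dose in rats; venous blood (100 µL) drawn at 0, 0.5, 1, 2, 4, 8 and 12 h, plasma separated by centrifugation and held at -20 °C. Compound measured by LC/MS; Cmax, Tmax, t1/2 and AUC derived from the concentration–time data.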

RAW264.7 [2] = assay: Modulation of M2 polarization in mouse RAW264.7 cells assessed as up regulation of IL13RA1 mRNA expression at 300 nM measured after 24 hrs by qRT-PCR analysis; format: functional, cell-based
[3] = target: RAC-alpha serine/threonine-protein kinase (Mus musculus) (UniProt P31750); assay: Stimulation of AKT phosphorylation at 308 residue in mouse RAW264.7 cells at 300 nM measured after 4 to 24 hrs by Western blot analysis; format: cell-based
Chain of RAC-alpha serine/threonine-protein kinase (Mus musculus) (P31750 whole entry): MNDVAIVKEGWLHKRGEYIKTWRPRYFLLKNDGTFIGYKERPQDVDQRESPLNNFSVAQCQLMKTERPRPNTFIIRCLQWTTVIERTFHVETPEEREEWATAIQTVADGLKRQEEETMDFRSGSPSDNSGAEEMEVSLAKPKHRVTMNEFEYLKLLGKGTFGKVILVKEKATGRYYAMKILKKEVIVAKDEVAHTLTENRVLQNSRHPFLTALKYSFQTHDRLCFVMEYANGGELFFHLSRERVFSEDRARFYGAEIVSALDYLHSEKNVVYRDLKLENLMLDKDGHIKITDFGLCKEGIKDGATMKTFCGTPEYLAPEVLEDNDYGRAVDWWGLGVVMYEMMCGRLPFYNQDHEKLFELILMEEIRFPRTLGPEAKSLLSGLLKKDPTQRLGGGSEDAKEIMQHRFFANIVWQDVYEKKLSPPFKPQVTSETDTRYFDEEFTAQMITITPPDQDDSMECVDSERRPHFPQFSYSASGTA
Outline: (§2)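 Cell lysates separated by SDS-PAGE, transferred to PVDF and probed for Akt, p-Akt(308), p-Akt(473), Stat3, p-Stat3(Y705), Stat6 and p-Stat6; ECL detection, GAPDH as loading control.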

Mus musculus [4] = assay: (§3) Induction of M2 polarization in C57BL/6J mouse model of MOG (35 to 55 residues)/pertussis toxin/complete Freund's adjuvant-induced experimental allergic encephalomyelitis assessed as CD206 level in CNS at 200 mg/kg, ig administered daily starting from 7 days post-immunization measured after 13 to 19 days post-immunization by flow cytometry analysis (reference value: 7.8%); format: functional
Outline: (§4)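 MOG35-55/CFA EAE mice were dosed daily in saline from day 7 and sampled between days 13 and 19. Cells came from spleen and dLN by mechanical dissociation and from CNS by collagenase IV/Percoll. They were stained for F4/80 with CD206 (M2) or CD86 (M1), and each was read by flow cytometry as a percentage of total F4/80+ macrophages.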

[5] = Tmax in Sprague-Dawley rat at 10 mg/kg, iv administered as single dose by LC/MS analysis; format: ADME, organism-based; conditions: in vivo; outline: as §1
Mus musculus [6] = assay: (§5) Antiinflammatory activity in C57BL/6J mouse model of MOG (35 to 55 residues)/pertussis toxin/complete Freund's adjuvant-induced experimental allergic encephalomyelitis assessed as reduction in demyelination in spinal cord at 200 mg/kg, ig administered daily starting from 7 days post-immunization measured after 14 days post-immunization by LFB staining based microscopic analysis; format: functional, organism-based
Outline: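 EAE mice dosed daily in saline from day 7 were perfused with PBS and fixed in 4% PFA on day 14; spinal cords were taken. For LFB, frozen OCT sections sat 3 h in 0.1% Luxol Fast Blue at 56-60°C, were differentiated in 0.05% lithium carbonate for 10-12 s, cleared in 70% ethanol, dehydrated and mounted. For H&E, paraffin sections were stained to assess inflammation.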

RAW264.7 [7] = assay: Modulation of M2 polarization in mouse RAW264.7 cells assessed as up regulation of CD163 mRNA expression at 300 nM measured after 24 hrs by qRT-PCR analysis; format: functional, cell-based
[8] = Ratio of AUC (0 to t) to AUC (0 to infinity) in Sprague-Dawley rat at 50 mg/kg, po administered as single dose via gavage; format: ADME, organism-based; conditions: in vivo
Mus musculus [9] = assay: as §3, with “draining lymph nodes” for “CNS”, “6.5%)” for “7.8%)”; format: functional; outline: as §4
Mus musculus [10] = assay: as §3, with “Inhibition” for “Induction”, “M1” for “M2”, “CD86” for “CD206”, “spleen” for “CNS”, “11.8%)” for “7.8%)”; format: functional; parameters: scale not given: the % may be the effect or the level left; outline: as §4
[11] = Cmax in Sprague-Dawley rat at 50 mg/kg, po administered as single dose via gavage by LC/MS analysis; format: ADME, organism-based; parameters: dose 50 mg/kg, route oral; conditions: in vivo; outline: as §1
[12] = target: RAC-alpha serine/threonine-protein kinase (Mus musculus) (UniProt P31750); assay: Stimulation of AKT phosphorylation at 473 residue in mouse RAW264.7 cells at 300 nM measured after 4 to 24 hrs by Western blot analysis; format: cell-based; outline: as §2
RAW264.7 [13] = assay: Modulation of M2 polarization in mouse RAW264.7 cells assessed as up regulation of IL13 mRNA expression at 300 nM measured after 24 hrs by qRT-PCR analysis; format: functional, cell-based
BMDM [14] = assay: Inhibition of LPS-induced M1 polarization in C57BL/6J mouse BMDM cells assessed as down regulation of CD86 expression at 300 nM measured after 24 hrs by FACS analysis; format: functional, cell-based
Outline: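 BMDMs pretreated with 50 ng/ml LPS for 24 h, then given compound (300 nM, or a range of concentrations) for 24 h. Stained for F4/80 and CD86; % CD86+F4/80+ cells read by flow cytometry. Mean ± SEM, at least three independent experiments.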

Mus musculus [15] = assay: as §5, with “TH17 cell population” for “reduction in demyelination”, “cord by measuring IL17 level” for “cord”, “14 to 21” for “14”, “flow cytometry” for “LFB staining based microscopic”, “analysis (reference value: 7.7%)” for “analysis”; format: functional
Outline: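 EAE induced with MOG35-55 (2 mg/ml in PBS) emulsified in CFA containing 4 mg/ml heat-killed M. tuberculosis H37Ra, injected s.c. into the neck and both hindlegs. Drug in saline daily from day 7. Between days 13 and 19, CNS mononuclear cells were taken by collagenase IV digestion and a 70%/30% Percoll gradient. Cells were restimulated 5 h with brefeldin A 2 µg/ml, PMA 0.1 µg/ml and ionomycin 0.5 µg/ml, stained for surface CD4, fixed and permeabilised, then stained intracellularly for IFN-γ/IL-17A. Analysed by flow cytometry; n=4 mice per group.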

[16] = AUC (0 to t) in Sprague-Dawley rat at 50 mg/kg, po administered as single dose via gavage by LC/MS analysis; format: ADME, organism-based; conditions: in vivo; outline: as §1
BMDM [17] = assay: Inhibition of LPS-induced M1 polarization in C57BL/6J mouse BMDM cells assessed as down regulation of Mcp1 mRNA expression at 300 nM measured after 24 hrs by qRT-PCR analysis; format: functional, cell-based
Outline: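 BMDMs pre-incubated 24 h with 50 ng/ml LPS to induce M1, then treated 24 h with 300 nM compound. Total RNA extracted with Trizol; Mcp1, Inos and Cd86 mRNA measured by qRT-PCR. Mean ± SEM.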

RAW264.7 [18] = assay: Inhibition of M1 polarization in mouse RAW264.7 cells assessed as down regulation of IL6R mRNA expression at 300 nM measured after 24 hrs by qRT-PCR analysis; format: functional, cell-based
Mus musculus [19] = assay: as §3, with “spleen” for “CNS”, “23.4%)” for “7.8%)”; format: functional; outline: as §4
BMDM [20] = assay: Modulation of M2 polarization in C57BL/6J mouse BMDM cells assessed as up regulation of Arg1 expression at 300 nM measured after 4 to 24 hrs by Western blot analysis; format: functional, cell-based
Outline: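 BMDMs lysed in pH 7.6 buffer with 1% Triton X-100, phosphatase inhibitor and 1 mM PMSF. Proteins separated by SDS-PAGE, blotted to PVDF and probed with anti-Arg-1, anti-Ym1 or anti-TNF-α, then ECL detection; GAPDH as loading control.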

SMILES: Cl.Cn1ncc(Cl)c1-c1ccc(C(=O)N[C@@H]2CNCC[C@H]2c2cccc(F)c2)cc1
- AUC(0-t) [1]: 1840 ng·h/mL
- Activity (RAW264.7 [2]): Active
- Activity [3]: Active
- Activity (Mus musculus [4]): 12.7%
- Tmax [5]: 4.98 min
- Activity (Mus musculus [6]): Active
- Activity (RAW264.7 [7]): Active
- Ratio AUC [8]: 98.425%
- Activity (Mus musculus [9]): 10.1%
- Activity (Mus musculus [10]): 6.9%
- Cmax [11]: 313 ng/mL
- Activity [12]: Active
- Activity (RAW264.7 [13]): Active
- inhibition (BMDM [14]): Active
- Activity (Mus musculus [15]): 4.5%
- AUC(0-t) [16]: 4670 ng·h/mL
- inhibition (BMDM [17]): Active
- inhibition (RAW264.7 [18]): Active
- Activity (Mus musculus [19]): 37.2%
- Activity (BMDM [20]): Active
